From ChEMBL document CHEMBL1122926, “Potential radiosensitizing agents. 7. 4(5)-Iodo-5(4)-nitroimidazole derivatives” (J Med Chem, 1985) come the findings set out here.

A short description of series [1]: Compound evaluated for the partition coefficient (PC). Format: physicochemical. Particulars: octanol/water. In a few lines:
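Octanol/phosphate buffer (0.1 M, pH 7.4) partition, equal volumes, stirred 1 h at room temperature. Nitroimidazole concentration in each phase measured spectrophotometrically.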

Series [2] is described as follows: Evaluated for sensitizer enhancement ratio determined by dividing the D0 value from the control radiation survival curve by the […] from the radiation survival curve in the presence at a concentration of 0.025 mM. It counts as functional. In a few lines:
(§1)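 Hypoxic asynchronous V-79 monolayers in sealed containers (95% N2/5% CO2 purge) with drug present. Irradiated at room temperature by linear accelerator, 180 rad/min, 400–2400 rad, for full survival curves by colony formation. SER is the D0 of hypoxic control cells divided by the D0 of hypoxic drug-treated cells. Drug given at maximum nontoxic 2-h concentration, up to 1 mM.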

Series [3] in a line: Compound evaluated in vitro for the dose required to kill 50% of chinese hamster cells measured by colony formation […]. Format: functional. The conditions noted are these: Cricetulus griseus, read-out: ED50 (the source's name). In a few lines: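 Chinese hamster V-79 cells, about 200 per dish, attached 2 h in MEM + 15% fetal calf serum. Exposed to a range of drug concentrations for 2 h at 37 °C, in air or hypoxia (95% N2/5% CO2 purge, 90 min). Drug then replaced by fresh medium, 6-day incubation, colonies stained with methylene blue and counted. ED50 read from concentration vs. percent survival graphs.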

Series [4] is described as follows: Evaluated for sensitizer enhancement ratio determined by dividing the D0 value from the control radiation survival curve by the […] from the radiation survival curve in the presence at a concentration of 0.1 mM. Format: functional. In a few lines:
as §1

The nature of series [5]: Evaluated for sensitizer enhancement ratio determined by dividing the D0 value from the control radiation survival curve by the […] from the radiation survival curve in the presence at a concentration of 0.05 mM. It counts as functional. In a few lines: as §1
Series [6] is described as follows: Evaluated for sensitizer enhancement ratio determined by dividing the D0 value from the control radiation survival curve by the […] from the radiation survival curve in the presence at a concentration of 0.25 mM. Format: functional. The gist of the method:
as §1

Series [7] is described as follows: Evaluated for sensitizer enhancement ratio determined by dividing the D0 value from the control radiation survival curve by the […] from the radiation survival curve in the presence at a concentration of 0.5 mM. It counts as functional. The gist of the method:
as §1

Series [8] in a line: Evaluated for sensitizer enhancement ratio determined by dividing the D0 value from the control radiation survival curve by the […] from the radiation survival curve in the presence at a concentration of 1.0 mM.
The nature of series [9]: Evaluated for sensitizer enhancement ratio determined by dividing the D0 value from the control radiation survival curve by the […] from the radiation survival curve in the presence at a concentration of 1.0 mM. Format: functional. The gist of the method: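 V-79 Chinese hamster asynchronous monolayers in MEM with 15% fetal calf serum. Cells made hypoxic in sealed containers purged with 95% N2/5% CO2 for 90 min, drug exposure 2 h. Irradiated at room temperature by linear accelerator at 180 rad/min, 400–2400 rad. Colonies counted after 6 days at 37 °C. SER = D0 of hypoxic controls / D0 of hypoxic drug-treated cells.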

In series [1], `CCOC(=O)Cn1cnc([N+](=O)[O-])c1I` gave a PC of 3.7. Further, the Ratio in series [2] was 1.7. The EC50 in [3] stood at 60 µM.
With `CCOC(=O)Cn1cnc(I)c1[N+](=O)[O-]`, in series [1], the PC came out at 8.6. In addition, the EC50 in series [3] came to 180 µM. For the same compound, the Ratio in series [4] was 1.8.
For `Cn1cnc([N+](=O)[O-])c1I`, the Ratio in series [5] worked out at 2.5. Also, the PC in series [1] was 10.1. Also, the EC50 in series [3] was determined as 140 µM.
In series [1], `COCC(O)Cn1cnc([N+](=O)[O-])c1I` (stereo not given) showed a PC of 2.6. The EC50 in series [3] came out at 170 µM. Moreover, the Ratio in series [4] came out at 1.6.
In the same order, the values of `COCC(O)Cn1cnc(I)c1[N+](=O)[O-]` (stereo not given) are 7.8, 480 µM and 1.4.
For `O=C(Cn1cnc([N+](=O)[O-])c1I)NCc1cccnc1`, in series [6], the Ratio turned out to be 1.5. Besides, the PC in [1] was 2.9. The EC50 in [3] was 650 µM.
With `Cn1cnc(I)c1[N+](=O)[O-]`, the PC in [1] was 19.4. Also, the EC50 in series [3] is 820 µM. Also, in series [7], the Ratio is 2.4.
Consider `O=C(Cn1cnc([N+](=O)[O-])c1I)NCc1ccc[n+]([O-])c1`, for which the PC in [1] is listed as 0.04. For the same compound, the EC50 in series [3] was more than 1000 µM. For the same compound, the Ratio in series [8] stood at 1.2.
As for `O=[N+]([O-])c1[nH]cnc1I`, the PC in series [1] is 1.9. Moreover, the Ratio in [9] was determined as 1.1. In series [3], the EC50 is more than 1000 µM.
Take `O=C(Cn1cnc(I)c1[N+](=O)[O-])NCc1cccnc1`: the PC in series [1] is reported as 7.6. For the same compound, in [3], the EC50 came to 180 µM. The Ratio in series [4] amounted to 1.7.
